Data published in ChEMBL document CHEMBL4052621, “Identification of new anti-inflammatory agents based on nitrosporeusine natural products of marine origin” (Eur J Med Chem, 2017).
Active and inactive are the calls of the source. The calls are words filed in the database; no cut-off is given here.

Tests used:
[1] = tested on: RAW264.7; test: Cytotoxicity against mouse RAW264.7 cells assessed as decrease in cell viability after 24 hrs by MTT assay; type: cell-based; conditions: RAW264.7, 24 h
Procedure, shortened: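 RAW264.7 macrophage viability after compound exposure was measured by MTT assay. IC50 (µM) was calculated and reported with a 95% confidence interval.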

[2] = tested on: RAW264.7; test: Selectivity index, ratio IC50 for cytotoxicity against mouse RAW264.7 cells to IC50 for antiinflammatory activity in mouse RAW264.7 cells; type: functional
Procedure, shortened: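 Ratio A/B in RAW 264.7 cells. A is the cytotoxicity IC50 from the MTT assay. B is the IC50 for inhibiting NO production in LPS-stimulated cells, with nitrite in the culture medium measured by Griess reagent. Both IC50s are reported with 95% confidence intervals.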

[3] = tested on: RAW264.7; test: Antiinflammatory activity in mouse RAW264.7 cells assessed as inhibition of LPS-induced NO production after 24 hrs by Griess assay; type: functional, cell-based; conditions: for IC50: RAW264.7, 24 h
Procedure, shortened: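 LPS-stimulated RAW264.7 cells were co-treated with compound. Nitrite, a stable NO metabolite, was measured in culture medium with Griess reagent. IC50 (µM) was reported with a 95% confidence interval.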

[4] = tested on: Mus musculus; test: Antiinflammatory activity in BALB/c mouse assessed as inhibition of LPS-induced IL-12 production at 10 mg/kg, ip pretreated for 3 days as single dose followed by LPS administration after 24 hrs by phycoerythrin staining based flow cytometry; type: functional, organism-based
[5] = tested on: RAW264.7; test: Antiinflammatory activity in mouse RAW264.7 cells assessed as inhibition of LPS-induced IL-12 production at 50 uM after 24 hrs by phycoerythrin staining based flow cytometry; type: functional, cell-based
Procedure, shortened: (§1)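 Cytokine bead array on protein extracts of RAW 264.7 cells treated with LPS plus compound at 50 µM. Read-outs were IL-12, IL-6, TNF-α, MCP-1 and IFN-γ, referenced to LPS-treated cells. Mean ± SD, n = 3 independent experiments.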

[6] = tested on: RAW264.7; test: Antiinflammatory activity in mouse RAW264.7 cells assessed as inhibition of LPS-induced TNF-alpha production at 50 uM after 24 hrs by phycoerythrin staining based flow cytometry; type: functional, cell-based; procedure, shortened: as §1
[7] = tested on: Mus musculus; test: Antiinflammatory activity in BALB/c mouse assessed as inhibition of LPS-induced […] production at 10 mg/kg, ip pretreated for 3 days as single dose followed by LPS administration after 24 hrs by phycoerythrin staining based flow cytometry; type: functional, organism-based
[8] = tested on: Mus musculus; test: Antiinflammatory activity in BALB/c mouse assessed as inhibition of LPS-induced TNF-alpha production at 10 mg/kg, ip pretreated for 3 days as single dose followed by LPS administration after 24 hrs by phycoerythrin staining based flow cytometry; type: functional, organism-based
[9] = tested on: RAW264.7; test: Antiinflammatory activity in mouse RAW264.7 cells assessed as inhibition of LPS-induced iNOS production at 50 uM after 24 hrs by Western blot analysis; type: functional, cell-based
Procedure, shortened: (§2)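 Protein was isolated from control, LPS, and LPS + compound (50 µM) RAW 264.7 cultures and immunoblotted. iNOS, COX-2 and phospho-NF-κB were quantified densitometrically against β-actin. Mean ± SD of 3 independent experiments, compared with LPS treatment.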

[10] = tested on: RAW264.7; test: Antiinflammatory activity in mouse RAW264.7 cells assessed as inhibition of LPS-induced […] production at 50 uM after 24 hrs by phycoerythrin staining based flow cytometry; type: functional, cell-based; procedure, shortened: as §1
[11] = tested on: RAW264.7; test: Antiinflammatory activity in mouse RAW264.7 cells assessed as inhibition of LPS-induced ROS production after 24 hrs by CM-H2DCFDA dye based fluorescence assay; type: functional, cell-based
Procedure, shortened: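 Intracellular ROS was measured in LPS-treated RAW 264.7 cells exposed to compounds at several doses. The read-out was mean fluorescence intensity, compared with LPS-treated cells. Data are mean ± SD of three independent experiments.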

[12] = tested on: RAW264.7; test: Antiinflammatory activity in mouse RAW264.7 cells assessed as inhibition of LPS-induced MCP-1 production at 50 uM after 24 hrs by phycoerythrin staining based flow cytometry; type: functional, cell-based; procedure, shortened: as §1
[13] = species: Mus musculus; test: Inhibition of LPS-induced NFkappaB phosphorylation in mouse RAW264.7 cells at 50 uM after 24 hrs by Western blot analysis; type: cell-based; procedure, shortened: as §2
[14] = tested on: Mus musculus; test: Antiinflammatory activity in BALB/c mouse assessed as inhibition of LPS-induced IL-6 production at 10 mg/kg, ip pretreated for 3 days as single dose followed by LPS administration after 24 hrs by phycoerythrin staining based flow cytometry; type: functional, organism-based
[15] = tested on: Mus musculus; test: Antiinflammatory activity in BALB/c mouse assessed as inhibition of LPS-induced MCP-1 production at 10 mg/kg, ip pretreated for 3 days as single dose followed by LPS administration after 24 hrs by phycoerythrin staining based flow cytometry; type: functional, organism-based
[16] = tested on: RAW264.7; test: Antiinflammatory activity in mouse RAW264.7 cells assessed as inhibition of LPS-induced IL-6 production at 50 uM after 24 hrs by phycoerythrin staining based flow cytometry; type: functional, cell-based; procedure, shortened: as §1
[17] = tested on: RAW264.7; test: Antiinflammatory activity in mouse RAW264.7 cells assessed as inhibition of LPS-induced COX-2 production at 50 uM after 24 hrs by Western blot analysis; type: functional, cell-based; procedure, shortened: as §2
[18] = Antiviral activity against Influenza A virus A/WSN/33(H1N1) infected in MDCK cells preincubated for 1 hr followed by compound wash measured after 48 hrs by plaque reduction assay; type: functional, cell-based, Influenza A virus (A/WSN/1933(H1N1))
[19] = Antiviral activity against Influenza A virus A/WSN/33(H1N1) infected in MDCK cells at 50 uM preincubated for 15 mins measured after 1.5 days by CellTiter-Glo assay relative to control; type: functional, Influenza A virus (A/WSN/1933(H1N1))

SMILES	IC50 [1]	Ratio IC50 [2]	IC50 [3]	further results
CC(=O)S[C@@]12CC[C@H](O)[C@@H]1C(=O)NC2=O (relative stereo)	558 µM	3.7762	148 µM	–
CC(=O)S[C@]12CC[C@H](O)[C@H]1C(=O)NC2=O (relative stereo)	857 µM	1.029	833 µM	–
O=C(Cc1ccccc1)SC12CCC=C1C(=O)NC2=O (stereo not given)	93.1 µM	3.042	30.6 µM	–
CC(=O)O[C@H]1CCC2=C1C(=O)NC2=O	128 µM	0.1477	867 µM	–
O=C(SC1CC[C@]2(SC(=O)c3ccc(F)cc3)C(=O)NC(=O)[C@H]12)c1ccc(F)cc1 (stereo not given in full)	211 µM	2.142	98.3 µM	–
O=C(S[C@]12CCC[C@H]1C(=O)NC2=O)c1ccc(F)cc1 (relative stereo)	384 µM	0.9841	390 µM	–
CC(=O)SC1CC[C@]2(SC(C)=O)C(=O)NC(=O)[C@H]12 (stereo not given in full)	10000 µM	505.4343	19.8 µM	inhibition [4]: Active; inhibition [5]: Active; inhibition [6]: Active; inhibition [7]: Active; inhibition [8]: Active; inhibition [9]: Active; inhibition [10]: Active; inhibition [11]: Dose-dependent effect; inhibition [12]: Active; inhibition [13]: Active; inhibition [14]: Active; inhibition [15]: Active; inhibition [16]: Active; inhibition [17]: Active
CCOC(=O)C1=C[C@@H](OC(CC)CC)[C@H](NC(C)=O)[C@@H](N)C1.O=P(O)(O)O [OSELTAMIVIR PHOSPHATE]	–	–	–	EC50 [18]: 67 µM; Activity [19]: 54%
CC(=O)O[C@@H]1CC[C@]2(SC(=O)c3ccc(F)cc3)C(=O)NC(=O)[C@H]12	–	–	–	inhibition [3]: Active
O=C(Cc1ccccc1)S[C@]12CC[C@H](O)[C@H]1C(=O)NC2=O (relative stereo)	774 µM	5.418	143 µM	–
O=C(S[C@]12CCC[C@H]1C(=O)NC2=O)c1ccccc1Cl (relative stereo)	834 µM	13.95	59.8 µM	–
CC(=O)O[C@@H]1CC[C@@]2(SC(=O)c3ccc(F)cc3)C(=O)NC(=O)[C@@H]12	–	–	–	inhibition [3]: Active
O=C1NC(=O)C2=C1CC[C@@H]2O	217 µM	2.26	95.9 µM	–
O=C1NC(=O)C2=C1CC[C@H]2O	319 µM	2.631	121 µM	–
O=C(S[C@@]12CC[C@H](O)[C@@H]1C(=O)NC2=O)c1ccccc1Cl (relative stereo)	668 µM	5.245	–	–
O=C(S[C@]12CC[C@H](O)[C@H]1C(=O)NC2=O)c1ccccc1 (relative stereo)	17100 µM	261.7025	65.2 µM	–
O=C(S[C@@]12CC[C@H](O)[C@@H]1C(=O)NC2=O)c1ccccc1 (relative stereo)	479 µM	6.622	72.4 µM	–
O=C1NC(=O)C2=C1CCC2SC(=O)c1cccs1 (stereo not given)	26.7 µM	0.4108	65 µM	–

SMILES	IC50 [1]	Ratio IC50 [2]	IC50 [3]	further results
O=C(S[C@]12CC[C@H](O)[C@H]1C(=O)NC2=O)c1ccccc1Cl (relative stereo)	717 µM	4.022	178 µM	–
CC(=O)O[C@H]1CC[C@]2(SC(=O)c3ccc(F)cc3)C(=O)NC(=O)[C@H]12	–	–	–	inhibition [3]: Active
O=C(SC12CCC(O)C1C(=O)NC2=O)c1ccc(O)cc1 (racemic)	434 µM	1.925	225 µM	–
CC(=O)OC1CC[C@]2(SC(=O)Cc3ccccc3)C(=O)NC(=O)[C@H]12 (stereo not given in full)	1610 µM	23.57	68.2 µM	–
CC(=O)SC12CCC=C1C(=O)NC2=O (stereo not given)	184 µM	9	20.5 µM	–
O=C(Cc1ccccc1)S[C@@]12CC[C@H](O)[C@@H]1C(=O)NC2=O (relative stereo)	834 µM	6.322	132 µM	–
CC(=O)OC1CC[C@]2(SC(=O)c3ccccc3Cl)C(=O)NC(=O)[C@H]12 (stereo not given in full)	9080 µM	89.51	101 µM	–
CC(=O)S[C@]12CCC[C@H]1C(=O)NC2=O (relative stereo)	674 µM	11.39	59.2 µM	–
O=C(S[C@@]12CC[C@@H](O)[C@@H]1C(=O)NC2=O)c1ccc(O)cc1	2910 µM	22.99	127 µM	–
O=C(Cc1ccccc1)SC1CC[C@]2(SC(=O)Cc3ccccc3)C(=O)NC(=O)[C@H]12 (stereo not given in full)	711 µM	12.36	57.5 µM	–
O=C(S[C@]12CC[C@@H](O)[C@H]1C(=O)NC2=O)c1ccc(O)cc1	616 µM	14.67	42 µM	–
O=C(Cc1ccccc1)S[C@]12CCC[C@H]1C(=O)NC2=O (relative stereo)	426 µM	7.48	56.9 µM	–
O=C(S[C@@]12CC[C@H](O)[C@@H]1C(=O)NC2=O)c1ccc(O)cc1	1020 µM	14.14	71.8 µM	Activity [19]: 18.6%
CC(=O)OC1CC[C@]2(SC(=O)c3ccc(F)cc3)C(=O)NC(=O)[C@H]12 (stereo not given in full)	12100 µM	353.8076	34.3 µM	inhibition [4]: Active; inhibition [5]: Active; inhibition [6]: Active; inhibition [7]: Active; inhibition [8]: Active; inhibition [9]: Active; inhibition [10]: Active; inhibition [11]: Dose-dependent effect; inhibition [12]: Active; inhibition [13]: Active; inhibition [14]: Active; inhibition [15]: Active; inhibition [16]: Active; inhibition [17]: Active
O=C(S[C@]12CC[C@H](O)[C@H]1C(=O)NC2=O)c1ccc(F)cc1 (relative stereo)	474 µM	1.49	318 µM	–
O=C(S[C@]12CC[C@H](O)[C@H]1C(=O)NC2=O)c1cccs1 (relative stereo)	10900 µM	297.0519	36.6 µM	inhibition [4]: Active; inhibition [5]: Active; inhibition [6]: Active; inhibition [7]: Active; inhibition [8]: Active; inhibition [9]: Active; inhibition [10]: Active; inhibition [11]: Dose-dependent effect; inhibition [12]: Active; inhibition [13]: Active; inhibition [14]: Active; inhibition [15]: Active; inhibition [16]: Active; inhibition [17]: Active
CC(=O)OC1CC[C@]2(SC(=O)c3ccccc3)C(=O)NC(=O)[C@H]12 (stereo not given in full)	1910 µM	29.74	64.3 µM	–
